In PubChem BioAssay:
Unmarked numbers belong to inactive results. Results filed as inconclusive are left out. Calls of active or inactive are those of the source.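 The calls were made as follows, unless noted: active = viability increase at or above a cutoff of the median across tested compounds plus 3 SD (cut at about 8.5% in these data, passing the limit was not always enough); inconclusive = some gains above the cutoff, reason not given; inactive = the rest.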

Legend:
[1] = OD615 S. cerevisiae growth inhibition, permissive medium, pilot counter-assay, permissive growth control for S. cerevisiae lifespan shortening project (AID 705;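 active = growth inhibition above 25% in both replicates, a cutoff set 3 SD above the mean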); conditions: OD615, 24 h, at 10 µM, hits give high values
Method in brief: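 Material: engineered DeaD yeast; Compound: one dose 10 µM, DMSO 0.25% final; Detection: absorbance (optical density) at 615 nm; Buffer or medium: permissive raffinose/galactose medium; Timing: 24 h exposure, 30 °C.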

[2] = Restrictive medium S. cerevisiae growth inhibition, OD615, pilot screen of yeast lifespan reduction project, restrictive growth control (AID 706;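 active = growth inhibition above a set limit, 3 SD over mean compound inhibition, in both replicates, cut at about 43% in these data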;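 also: modified DeaD lifespan yeast strain shifted to restrictive glucose medium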); conditions: OD615, 48 h, at 10 µM, hits give high values
Method in brief: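 Buffer or medium: restrictive glucose medium (CSMM-D); test system: modified S. cerevisiae; doses: single dose of 10 µM compound final, 0.25% DMSO; schedule: 48 h compound exposure at 30 °C; detection: absorbance (optical density) measured at 615 nm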

[3] = viability gain of MRP-1-high H69AR cells under doxorubicin, pilot screen, MRP-1 activator project, CellTiter-Glo, duplicate (AID 807); conditions: H69AR viability with doxorubicin, CellTiter-Glo luminescence; at 10 µM; hits give high values;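 also: compound pretreatment 18-22 h then 72 h combined with doxorubicin; 0% = doxorubicin alone and 100% = vehicle without doxorubicin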
[4] = growth suppression of beta-catenin knockout HCT116, pilot screen, human colon tumor cells (AID 823;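 active = cell viability at or below a set limit in both duplicate runs, the limit being the all-compound median minus 4 SD, cut at about 23% in these data, passing the limit was not always enough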;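 also: 0% = wells killed by 20 µM Hyamine and 100% = untreated DMSO cell wells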); conditions: CellTiter-Glo, 60 h, at 10 µM, hits give low values
[5] = growth suppression of PTEN-deleted HCT116, pilot screen, cell-based, HCT116 clonal line, CellTiter-Glo (AID 824;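 active = viability at or below 27.92% in each of two runs, the all-compound median minus 4 SD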;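 also: 0% = 20 µM Hyamine control and 100% = vehicle cell control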); conditions: 60 h, at 10 µM, hits give low values
[6] = inhibitors of the yeast RAM network, pilot screen, dse1pr::URA3 reporter, 5-FOA selection (AID 869;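 active = inhibition over a set limit, the all-compound mean plus 3 SD, in both replicate runs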;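 also: 0% = DMSO wells with no growth and 100% = 10 µM 1-NA-PP1 with full growth; RAM network block rescues cells from 5-FOA so hits raise OD615 growth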); conditions: S. cerevisiae dse1pr::URA3 5-FOA growth, OD615, 2 d; at 10 µM; hits give high values; strain carries analog-sensitive mutant Cbk1 kinase
[7] = RAM signaling pathway blockade in yeast – S. cerevisiae, Pdr1DBD-CYC8 efflux-inhibited sensitized strain, primary screen (AID 1298;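 active = RAM network inhibition above 8.4% in each of two replicates, 3 SD over the compound average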;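 also: 0% = DMSO untreated cells without growth and 100% = 10 µM 1-NA-PP1 full growth; higher means more yeast growth rescued from 5-FOA killing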); conditions: S. cerevisiae cbk1-as DSE1-URA3 strain, 5-FOA growth OD615, 2 d; at 50 µM; hits give high values

| Compound | growth inhibition [1] [%] | growth inhibition [2] | viability increase [3] [%] | viability [4] [%] | viability [5] [%] | inhibition [6] [%] | RAM network inhibition [7] [%] |
| --- | --- | --- | --- | --- | --- | --- | --- |
| O=C(Nc1ccc(N2CCCC2)c(Cl)c1)c1ccco1 | -2.11 | 8.76% | 0.68 | 91.5 | 89.1 | 1.51 | 0.62 |
| O=C(NCC1CCCO1)c1nnc(Cc2ccc(F)cc2)o1 (configuration not stated) | -12.6 | 10.5% | -0.18 | 98.4 | 99.4 | 0.085 | 1.47 |
| O=C(NC(O)C(=O)c1ccccc1)c1cccs1 (configuration not stated) | 5.04 | -5.63% | -3.2 | 95.4 | 101 | 1.66 | 2.71 |
| CCC(C)Sc1nc2c(cnn2-c2ccc(C)c(C)c2)c(=O)[nH]1 (configuration not stated) | -5.49 | 1.98% | -3.4 | 73 | 75.9 | 3.72 | -0.06 |
| O=C(NCS(=O)(=O)c1ccccc1)c1ccccc1 | -15.4 | -4.22% | -0.04 | 101 | 101 | 0.675 | 1.79 |
| COC(=O)CSC1=C(C#N)C(c2ccc(C(C)C)cc2)CC(=O)N1 (configuration not stated) | -0.135 | -3.29% | 0.86 | 89.8 | 89.3 | 3.04 | 4.09 |
| COCCNC(=O)C1CC(=O)N(c2ccc(F)c(Cl)c2)C1 (configuration not stated) | -2.14 | -4% | 0.07 | 105 | 95.7 | 0.835 | 1.14 |
| COc1ccccc1NC(=O)CSc1nnc(C)o1 | -7.09 | -9.04% | -1.19 | 101 | 102 | 2.02 | 2.69 |
| CCOc1ccc(N2C(=O)CC(Sc3nc(C)cc(C)n3)C2=O)cc1 (configuration not stated) | -3.95 | 1.55% | -1.4 | 108 | 98.9 | 0.24 | 3.27 |
| COc1cc(OC)cc(C(=O)OCn2nnc3ccccc3c2=O)c1 | -9.62 | -4.46% | -0.87 | 101 | 96.1 | 1.33 | 7.22 |
| CC1NC(=O)NC1CCCCC(=O)O (configuration not stated) | -6.38 | 2.25% | 1.3 | 109 | 104 | 3.06 | 2.65 |
| COc1cccc(C(=O)Nc2cc(=O)n(C)c(=O)n2C)c1OC | -1.72 | -6.04% | -2.46 | 105 | 98.8 | 1.94 | 1.14 |
| Cc1nnc(NC(=O)CSc2nc3c(c(=O)n2CCc2ccccc2)SC(C)C3)s1 (configuration not stated) | -9.82 | -15.6% | 0.33 | 101 | 103 | 3.13 | 6.06 |
| Nc1ccc(OCc2ccccc2)cc1 | -14.4 | -9.93% | -4.17 | 98.7 | 89.4 | 1.9 | 5.27 |
| CCn1c(=NC(=O)CN2C(=O)CCC2=O)sc2c(C)cc(C)cc21 | -13.1 | -2.35% | -4.23 | 92.2 | 91.2 | 0.505 | 6.51 |
| O=C(Cn1nc(-c2ccccc2)ccc1=O)N1CCOCC1 | 4.29 | 8.44% | -0.71 | 96 | 108 | -0.155 | 0.21 |
| COc1ccc(C(c2sc3ncnn3c2O)N2CCN(c3ccccc3F)CC2)cc1OC (configuration not stated) | 0.27 | 11.7% | 1.69 | 103 | 92 | 1.3 | 1.06 |
| COc1c(C)cccc1C(=O)Nc1cc(-c2nn3c(C)nnc3s2)ccc1C | 13.5 | 37% | -5.61 | 73.9 | 64.2 | 2.07 | 7.01 |

| Compound | growth inhibition [1] [%] | growth inhibition [2] | viability increase [3] [%] | viability [4] [%] | viability [5] [%] | inhibition [6] [%] | RAM network inhibition [7] [%] |
| --- | --- | --- | --- | --- | --- | --- | --- |
| CCN1CCN(C(c2cccs2)C(C)NC(=O)C(C)C)CC1 (configuration not stated) | -3.71 | 2.65% | -2.01 | 98 | 92.2 | -0.3 | 3.86 |
| Cc1ccc(CNC(=O)CS(=O)Cc2nc(-c3cccs3)oc2C)cc1 (configuration not stated) | 13.6 | 57.4% (active) | -2.97 | 90.5 | 92.7 | 1.67 | 2.88 |
| COc1ccc(OC)c(NC(=O)CSc2nnc(Cn3c(=O)sc4ccccc43)n2C)c1 | -10.2 | -1.53% | -2.91 | 94.3 | 86.5 | 2.36 | 3.22 |
| CCCSc1nnc2nc(C)cc(C)n12 | -2.7 | 1.39% | -0.95 | 103 | 101 | 2 | -0.46 |
| CC(=O)c1ccc(OCC(O)CN2C(C)(C)CC(O)CC2(C)C)cc1 (configuration not stated) | -16.9 | -12.3% | 1.37 | 105 | 96.8 | 1.66 | 7.12 |
| CC(C)COC(=O)C1C2C=CC3(CN(C4CCCC4)C(=O)C13)O2 (configuration not stated) | -14.1 | -0.515% | -1.25 | 107 | 92.8 | 2.07 | 2.04 |
| Cc1sc2nc(SCC(=O)N3CCCC3)[nH]c(=O)c2c1C | -0.89 | -6.9% | -1.34 | 104 | 98 | 0.26 | 1.77 |
| CSc1ccc(S(=O)(=O)N2CCN(Cc3ccc4c(c3)OCO4)CC2)cc1 | -2.74 | 14.3% | -4.46 | 88.1 | 86.3 | 0.865 | 6.37 |
| CCOC(=O)N1CCN(C(=O)CS(=O)Cc2nc(-c3ccc(C)cc3)oc2C)CC1 (configuration not stated) | -5.11 | 7.44% | -1.59 | 89.3 | 92.1 | 1.68 | 7.07 |
| CCOC(=O)c1ccc(N2C(=O)c3n[nH]c(C)c3C2c2ccccn2)cc1 (configuration not stated) | 0.375 | 3.62% | 0.57 | 108 | 114 | 0.195 | 3.09 |
| COCCOC(=O)C1=C(C)NC(=O)NC1C1CC=CCC1 (configuration not stated) | -6.74 | -6.73% | 0.63 | 91.5 | 101 | 1.45 | 5.08 |
| CCn1cc(C(=O)Nc2ccc3c(c2)OCCO3)c2cc(OC)c(OC)cc2c1=O | -10 | 2.6% | -6.05 | 101 | 88.6 | 0.915 | -1.36 |
| CCCOc1ccc(C(=O)NCCC(=O)NCCCC(=O)OCC)cc1 | -14.6 | -20.7% | 0.2 | 91.8 | 104 | 1.34 | 0.47 |
| NC(=O)C1(N2CCCCC2)CCN(C(=O)c2cccs2)CC1 | -8.17 | -16.6% | 0.57 | 105 | 92.3 | 0.955 | 1.19 |
| CN1/C(=C/C=N/n2cnnc2)C(C)(C)c2ccccc21 | -6.3 | -17.9% | -0.78 | 98 | 93.2 | 0.465 | 3.01 |
| COc1ccc(O)c(C(=O)c2cnn(C(=O)c3cc(C)oc3C)c2)c1 | -9.76 | -11.3% | -1.89 | 97.2 | 88.7 | 2.02 | 1.5 |
| CCC(=O)Nc1ccc(C(=O)c2ccccc2)cc1 | -6.81 | -2.21% | 2.97 | 98.5 | 97 | 1.16 | 2.9 |
| COCCNC(=O)CS(=O)Cc1nc(-c2ccc(Cl)cc2)oc1C (configuration not stated) | -6.59 | -1.85% | -0.72 | 94.7 | 95.1 | 3.21 | 0.65 |
